Beta2AR agonist: activates human beta-2 adrenergic receptor causing internalization; Am2.2-beta2AR cells, FAP receptor internalization, flow cytometry; response, % (no concentration beside the values); P07550; 340,000 tested, 0.43% active;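 active = response above a set limit, near 3 SD of response in nonfluorescent compounds, cut at about 42% in these data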
TAAR1 antag: human TAAR1 antagonism | Q96RJ0 | CHO RD-HGA16 TAAR1, Fluo-8 calcium fluorescence, antagonist | inhibition, % at 3 µM | 360,000 tested, 1.5% active | AID 624466;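 active = inhibition above a per-plate cutoff, the mean inhibition of test compounds on that plate plus 3 SD, cut at about 49% in these data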;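 also: 0% = DMSO plus EC80 beta-PEA response and 100% = DMSO alone without agonist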
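Test system: CHO RD-HGA16 cells bearing hTAAR1 | Reagent: β-PEA, EC80 | Compound dosing: 3 µM, single point | Schedule: Dye loading 75 min at 37 °C, then 30 min room temperature | Signal: Calcium fluorescence with Fluo-8 | Evaluation: Percent inhibition of PEA-evoked calcium signal, max/basal emission ratio | Control set: DMSO-only wells and EC80 β-PEA-stimulated wells | Repeats: Singlicate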
HTR2A ag: agonists of mouse serotonin 5-HT2A receptor (HTR2A); P35363; CHO-K1 mHTR2A beta-arrestin complementation, luminescence; percent of 30 µM serotonin response; activation, % at 7.6 µM; 360,000 tested, 0.66% active;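 active = activation above a run cutoff, the mean activation of all tested compounds plus 3 SD, cut at about 14% in these data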;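 also: 0% = plate median of compound wells and 100% = 30 µM serotonin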
MC4R ag barr: human MC4R agonism via beta-arrestin | activation, % at 8.9 µM | 360,000 tested, 0.98% active | U2OS MC4R beta-arrestin complementation, luminescence; percent of melanotan II response, DMSO zero | P32245;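 active = activation above a per-plate cutoff, the mean activation of sample wells on that plate plus 3 SD, cut at about 8% in these data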
TAAR1 agonist: agonists of human TAAR1; Q96RJ0; CHO RD-HGA16 TAAR1, Fluo-8 calcium fluorescence; vehicle wells 0%, saturating PEA agonist 100%; activation, % at 3 µM; 360,000 tested, 0.99% active;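 active = activation above the mean activation of all test compounds in the run plus 3 SD, cut at about 38% in these data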
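Repeats: no replicates (n 1) | Material: CHO-derived RD-HGA16 cells with stable Gα16 and human TAAR1 | Technique: Kinetic Fluo-8 calcium fluorescence | Schedule: 17-24 h seeding, 75 min 37 °C dye, 30 min RT | Evaluation: % activation from peak over basal fluorescence ratio, DMSO-to-PEA scaled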
MC4R antagonist: blocks human MC4R cAMP signaling; P32245; MC4R-expressing cells, MTII-stimulated cAMP, LANCE TR-FRET; inhibition, % at 6.5 µM; 360,000 tested, 0.48% active;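 active = inhibition above its plate's cutoff, the mean of tested wells on that plate plus 3 SD, cut at about 29% in these data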;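 also: 0% = Melanotan II alone and 100% = Melanotan II plus saturating MCL0020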
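System – human MC4R-expressing U2OS cells · Also added – Melanotan II · Dosing – one concentration, 6.5 µM nominal · Timing – 30-min compound, 1-h challenge, 1-h detection, room temperature · Measured by – Eu-cAMP/anti-cAMP TR-FRET, emission 671 nm · Replicates – singlicate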
OPRM1 ag: OPRM1 agonism in mouse HTR2A counterscreen | shares compounds with HTR2A ag | U2OS OPRM1 beta-arrestin PathHunter, luminescence; DMSO 0%, DAMGO 9.3 µM 100% | activation, % at 9.3 µM | 2,300 tested, 5.3% active | AID 624380;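 active = mean activation above the mean of DMSO-only wells plus 3 SD, cut at about 0.5% in these data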
Target sequence (P35372 whole entry, looked up): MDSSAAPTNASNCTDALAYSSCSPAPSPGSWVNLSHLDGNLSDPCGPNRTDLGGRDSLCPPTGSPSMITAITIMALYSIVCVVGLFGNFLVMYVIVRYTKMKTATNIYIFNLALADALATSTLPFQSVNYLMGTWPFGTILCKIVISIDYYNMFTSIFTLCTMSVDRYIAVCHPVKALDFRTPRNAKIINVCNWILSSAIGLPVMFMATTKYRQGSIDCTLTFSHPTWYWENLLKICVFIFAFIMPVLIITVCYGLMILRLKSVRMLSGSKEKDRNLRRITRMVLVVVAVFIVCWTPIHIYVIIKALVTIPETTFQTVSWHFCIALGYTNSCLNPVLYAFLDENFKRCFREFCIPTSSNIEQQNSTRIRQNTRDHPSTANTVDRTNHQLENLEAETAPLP
m5-HT2A ag conf: mouse HTR2A agonism confirmed; CHO-K1 PathHunter beta-arrestin recruitment, luminescence; DMSO 0%, 30 µM serotonin 100%; activation, % at 7.6 µM; AID 624381; 2,300 tested, 19% active; shares compounds with HTR2A ag;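 active = mean activation across triplicates above the hit threshold derived in the original primary screen, cut at about 15% in these data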
* hit, by the source's call; / = not tested or not shown. A selection: hits, their analogues and other compounds. The true share with any hit is near 4.3%.

SMILES	Beta2AR agonist	TAAR1 antag	HTR2A ag	MC4R ag barr	TAAR1 agonist	MC4R antagonist	OPRM1 ag	m5-HT2A ag conf
Cc1nnc(SCc2cc(=O)[nH]c(=S)[nH]2)s1	1	9	16*	2	12	0	0	-4
C[C@H](CO)N1C[C@H](C)[C@H](CN(C)C(=O)OCc2ccccc2)OCc2cnnn2CCCC1=O	/	9	-1	0	2	-3	/	/
CC(=O)Nc1ccc(S(=O)(=O)N2CCc3cc4c(cc3C2)OCCCO4)cc1	2	-52	2	-3	0	16	/	/
c1ccc(Cc2noc(CN3CCCC(CN4CCOCC4)C3)n2)cc1 (configuration not stated)	7	-15	15*	1	1	-8	0	0
CCN(CC(=O)NC1CC1)S(=O)(=O)c1ccc(C)cc1	4	-7	15*	0	1	-2	-1	-5
NC(=O)CC(NC(=O)c1ccccc1)c1ccc(NC2CCCCCCC2)c([N+](=O)[O-])c1 (configuration not stated)	-6	-5	19*	2	19	14	0	-2
COc1ccc(CC(=O)OCC(=O)NC2CCCCC2)cc1OC	-4	3	20*	-2	0	1	0	-2
CC(C)c1cc(NCC2CCCO2)n2c(nc3ccccc32)c1C#N (configuration not stated)	-20	10	17*	-2	0	7	0.8*	25*
C#CCOCCOCCOCCNc1nc(N2CCN(C(=O)[C@H](CCCN=C(N)N)n3cc(C(N)[C@@H](C)CC)nn3)CC2)nc(N2CCN(C(=O)[C@H](CC(N)=O)n3cc([C@@H](N)CC(N)=O)nn3)CC2)n1 (some centres not stated)	-1	9	2	0	10	3	/	/
COc1ccc(-c2csc(-n3ncc(C(=O)O)c3C(F)(F)F)n2)cc1	1	-17	15*	2	-1	4	-1	-4
Cc1ccc(-c2ccc(/C=C3\SC(N4CCOCC4)=NC3=O)o2)cc1	3	7	15*	-1	9	13	0	39*
O=C(NC(c1ccccc1)c1cnccn1)C1CCN(CCOc2ccc(Cl)cc2Cl)CC1 (configuration not stated)	/	-15	-1	1	15	0	/	/
COCC(=O)Nc1cc([N+](=O)[O-])ccc1OC	-2	-14	44*	0	1	7	-1	-5
CNc1cc(C)nc(-n2nc(C)cc2C)n1	-8	-6	3	0	12	5	/	/
CC(=O)NCc1nc2ccccc2n1C(C)C	2	-1	18*	0	1	7	0	-3
N#Cc1c(NC(=O)CSc2n[nH]c(Cc3ccccc3)n2)oc(-c2ccccc2)c1-c1ccccc1	3	23	-6	1	16	0	/	/
Cc1cc2cc(CCNC(=O)CCc3ccccc3)c(=O)[nH]c2cc1C	-5	-8	22*	-1	-2	8	-1	-3
CC(C)C[C@H](NC(=O)N1CCn2c1nc1ccccc12)C(=O)NCc1ccccc1	-1	-11	15*	2	-1	1	/	7
O=[N+]([O-])c1ccc(C(O)C[n+]2ccccc2)cc1 (configuration not stated)	-3	/	-1	-1	/	2	/	/
Cc1cc(/C=N\NC(=O)CC(=O)NC2CCCCC2)c(C)n1-c1cccc(Cl)c1Cl	3	42	3	1	13	-15	/	/
CCOC(=O)C1=C(COC(=O)c2ccc([N+](=O)[O-])o2)NC(=O)NC1C (configuration not stated)	3	2	13	0	3	-37	/	/
O=C(NC1CCCC1)c1cc2nc(-c3ccccc3)cc(-c3ccccc3)n2n1	-9	-14	-2	-1	1	11	/	/
COc1ccc(C(=O)OCc2ccc(C)cc2)cc1S(=O)(=O)N1CCOCC1	0	7	18*	-2	12	7	0	-3
CCOc1ccc(CCNC(=O)C2=C(C)C(=O)OC23CCC(C)CC3)cc1 (configuration not stated)	-8	-2	16*	1	1	14	0	-3
C=CCNC(=O)O/N=C/c1csc([N+](=O)[O-])c1	-1	-1	17*	-1	0	11	0	-2
SMILES	Beta2AR agonist	TAAR1 antag	HTR2A ag	MC4R ag barr	TAAR1 agonist	MC4R antagonist	OPRM1 ag	m5-HT2A ag conf
CC(=O)n1c(-c2ccccc2)c(-c2ccccc2)n(C)c1=O	5	-23	0	2	-2	-3	/	/
C[C@@H]1ON(C)[C@H]2C[C@H]3c4cc(Br)ccc4CCN3C[C@@H]12	/	-31	/	/	4	/	/	/
CCCc1cnc(N2CCN(C(=S)NC)CC2)nc1	-4	-17	17*	0	7	-6	-1	1
CCc1cc2c(nc1CC)CCCN2S(=O)(=O)c1ccc(C(F)(F)F)cc1	/	-6	/	/	-1	/	/	/
CN(CC(=O)Nc1ccc(F)c(F)c1F)C(=O)CN1C(=O)C2CCCCC2C1=O (configuration not stated)	-1	-10	15*	-2	4	0	-1	-4
O=C(Nc1ccc(F)cc1)C(c1ccccc1OC(F)(F)F)N1CCN(c2cccc(C(F)(F)F)n2)CC1 (configuration not stated)	/	-28	-4	/	0	/	/	/
COc1ccccc1CN(C)C(=O)CN1CCN(C(=O)c2cccs2)CC1	-7	6	17*	-2	3	-5	0	27*
COC(=O)c1ccc(OCCOc2ccccc2)cc1	-2	-2	-1	-2	-1	2	/	/
CSc1ccc(Cn2c(C)c(C(=O)NCc3cccs3)sc2=O)cc1	/	32	-4	0	5	1	/	/
Cc1ccc(S(=O)(=O)N2C[C@H]3n4c(=O)ccc(=O)n4C[C@H](OC(=O)NCc4ccccc4)[C@@]3(O)C2)cc1	/	3	-2	0	0	9	/	/
CC(=O)c1ccc(OCC(O)CN2CCN(CCO)CC2)cc1 (configuration not stated)	2	-9	17*	0	1	8	-1	-3
